Measurements reported in publication PMC4811700 (European journal of medicinal chemistry, 2016).

Columns and labels:
[1] = biological target: Mcl-1^172-327 (Homo sapiens, UniProt Q07820); assay: NMR 1H,15N-HSQC with 15N-labeled Mcl-1; format: binding; conditions: 131 μM 15N-labeled Mcl-1, 182 μM compound
Outline: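 2D 1H,15N-fast HSQC collected at 25 °C, 800 MHz, with and without compound. Buffer: 20 mM HEPES pH 6.8, 50 mM NaCl, 3 mM DTT, 20% D2O, 5% d6-DMSO. Backbone amide shift changes monitored.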

[2] = biological target: Mcl-1 (Homo sapiens, UniProt Q07820); assay: Fluorescence polarization competition assay; format: binding; conditions: for change in experimental free energy of binding to Mcl-1: relative to the preceding compound in the series 3b, 3a, 3bi, 3bl; for binding affinity to Mcl-1 in vitro: data not shown
Mcl-1, sequence (Q07820 172-327): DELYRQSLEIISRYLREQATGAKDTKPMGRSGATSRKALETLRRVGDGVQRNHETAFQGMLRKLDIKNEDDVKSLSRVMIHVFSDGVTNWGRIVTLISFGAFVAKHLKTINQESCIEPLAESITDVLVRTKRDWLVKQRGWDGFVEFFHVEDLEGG

Mcl-1^172-327, sequence (Q07820 172-327): as above

CC(C)CN(c1ccc(OC(C)C)cc1)S(=O)(=O)c1cc(C(=O)O)c(O)c2ccccc12 [Compound 3ba, 1-Hydroxy-4-(N-isobutyl-N-(4-isopropoxyphenyl)sulfamoyl)-2-naphthoic acid]
interaction with Mcl-1 by HSQC chemical shift perturbation [1]: direct interaction

Cc1cc(Oc2ccc(N(Cc3ccccc3)S(=O)(=O)c3cc(C(=O)O)c(O)c4ccccc34)cc2)cc(C)c1Cl [Compound 3bl, 4-(N-Benzyl-N-(4-(4-chloro-3,5-dimethylphenoxy)phenyl)sulfamoyl)-1-hydroxy-2-naphthoic acid]
change in experimental free energy of binding to Mcl-1 [2]: -0.8 kcal/mol

COc1c(C(=O)O)cc(S(=O)(=O)N(CC(C)C)c2ccc(Br)cc2)c2ccccc12 [Compound 12, 4-(N-(4-Bromophenyl)-N-isobutylsulfamoyl)-1-methoxy-2-naphthoic acid]
fold reduction in Mcl-1 activity ([2]; methylation of hydroxyl group, relative to 3ca): ~40 fold

CC(=O)OCOC(=O)c1cc(S(=O)(=O)N(CC(C)C)c2ccc(OC(C)C)cc2)c2ccccc2c1O [Compound 14, Acetoxymethyl 1-hydroxy-4-(N-isobutyl-N-(4-isopropoxyphenyl)sulfamoyl)-2-naphthoate]
binding affinity to Mcl-1 in vitro [2]: no binding affinity

O=C(O)c1cc(S(=O)(=O)Nc2ccc(Br)cc2)c2ccccc2c1O [Compound 3a, 4-(N-(4-bromophenyl)sulfamoyl)-1-hydroxy-2-naphthoic acid]
change in experimental free energy of binding to Mcl-1 [2]: -2.1 kcal/mol

COC(=O)c1cc(S(=O)(=O)N(CC(C)C)c2ccc(OC(C)C)cc2)c2ccccc2c1O [Compound 13, Methyl 1-hydroxy-4-(N-isobutyl-N-(4-isopropoxyphenyl)sulfamoyl)-2-naphthoate]
binding affinity to Mcl-1 in vitro [2]: no binding affinity

Cc1cc(Oc2ccc(NS(=O)(=O)c3cc(C(=O)O)c(O)c4ccccc34)cc2)cc(C)c1Cl [Compound 3bi, 4-(N-(4-(4-Chloro-3,5-dimethylphenoxy)phenyl)sulfamoyl)-1-hydroxy-2-naphthoic acid]
change in experimental free energy of binding to Mcl-1 [2]: -1.9 kcal/mol

O=C(O)c1cc(S(=O)(=O)NCC2CCCCC2)c2ccccc2c1O [Compound 3g, 4-(N-(Cyclohexylmethyl)sulfamoyl)-1-hydroxy-2-naphthoic acid]
fold improvement in Mcl-1 inhibitory activity ([2]; relative to unsubstituted benzylic amine derivative 3c): 8 fold
